HSP90 refold inh: HSP90 inhibitors, primary screen, cell lysate, luminescence; Rabbit reticulocyte lysate, luciferase refolding luminescence, 3 h; 290,000 tested, 0.91% active; inhibition, % at 5.6 µM; AID 1789, 2009; Heat shock protein HSP 90 (rabbit reticulocyte lysate; luciferase refolding);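 active = inhibition above the screen-wide mean plus 3 SD, computed separately per campaign, cut at about 16% in these data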;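 also: 0% = DMSO wells and 100% = 60 µM geldanamycin wells; inhibitors lower the luminescence because luciferase stays unfolded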
FLuc stim CS: FLuc activators, initial screening, artefact control for FLuc-dependent activation tests, biochemical, ATPlite luminescence; ATPlite luciferase biochemical, 10 min; 0 = ATP-free wells, 1 = DMSO control; Luciferin 4-monooxygenase (Photinus pyralis), P08659; 200,000 tested, under 10 active; activation factor at 10 µM;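 active = luciferase activation factor, scaled between plate controls, of at least 2 with compound at 10 µM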
Target sequence (P08659 whole entry, looked up): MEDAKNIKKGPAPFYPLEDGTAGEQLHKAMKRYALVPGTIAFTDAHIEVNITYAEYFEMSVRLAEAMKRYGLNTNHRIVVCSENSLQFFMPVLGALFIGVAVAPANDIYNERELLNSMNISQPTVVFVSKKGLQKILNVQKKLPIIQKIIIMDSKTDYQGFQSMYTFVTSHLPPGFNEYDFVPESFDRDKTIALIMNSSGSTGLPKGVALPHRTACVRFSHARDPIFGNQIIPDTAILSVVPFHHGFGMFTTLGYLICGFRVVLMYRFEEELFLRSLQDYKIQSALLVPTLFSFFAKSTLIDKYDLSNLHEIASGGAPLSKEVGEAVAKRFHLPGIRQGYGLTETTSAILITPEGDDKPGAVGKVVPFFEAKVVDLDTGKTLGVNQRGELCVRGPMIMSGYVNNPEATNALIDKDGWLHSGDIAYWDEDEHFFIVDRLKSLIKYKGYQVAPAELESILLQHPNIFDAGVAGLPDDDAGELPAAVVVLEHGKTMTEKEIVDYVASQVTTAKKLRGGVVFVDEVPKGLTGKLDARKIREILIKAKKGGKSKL
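Material: Luciferase/luciferin reagent mix; Doses: test compounds dosed from 2 mM stocks in 100% DMSO; Schedule: 10 min incubation after luciferase reagent addition, room temperature; Measured by: luminescence from luciferase reaction; Read-out: luminescence gain marking luciferase activators.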
PPC-1+TRAIL kill: compounds killing PPC-1 cancer cells with TRAIL present, primary screen, TRAIL potentiator project, ATPLite luminescence, uHTS. PPC-1 cells + TRAIL, ATPLite viability luminescence. cell killing (% activity), % at 4 µM or 5 µM. 220,000 tested, 0.41% active;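 active = cell killing above 50% in the first pass at 4 µM, then a duplicate retest at 5 µM averaging 50% or more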;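 also: plate controls were cells with TRAIL plus DMSO for no effect and medium-only wells lacking cells for full effect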
TRAIL sens C8: viability loss with TRAIL in NB7+C8 cells, primary screen, TRAIL sensitizer project, cell-based, ATPlite luminescence; inhibition (viability loss, TRAIL sensitization), % at 10 µM; 360,000 tested, 1% active; AID 624354, 2012;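 active = compounds causing at least 50% loss of cell viability in the single-dose screen, relative to plate controls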
FLuc inhib CS: firefly luciferase enzyme inhibitors, primary screen, artefact control for luciferase-based inhibitor screens, biochemical, luminescence, ATPLite | Luciferin 4-monooxygenase (Photinus pyralis), P08659 | 10 min | inhibition, % at 10 µM | 200,000 tested, 1.5% active | AID 1006, 2008;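 active = inhibition above about 50% when tested at 10 µM, limit read from the data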
Active calls of the source: *. Sampled rows, rich in hits. Any-hit rate of the full collection: about 2%.

How did COc1ccc(-c2coc3cc(O)ccc3c2=O)cc1O do in these assays?
HSP90 refold inh: 1; FLuc stim CS: 0.5; PPC-1+TRAIL kill: 23; TRAIL sens C8: 16; FLuc inhib CS: 54*

Results for Cc1cc(/C=N/NC(=O)c2cccs2)c(C)n1-c1cnccn1 ?
HSP90 refold inh: 1; FLuc stim CS: 0.5; PPC-1+TRAIL kill: 18; TRAIL sens C8: 15; FLuc inhib CS: 55*

What do the screens show for `COc1ccc(-c2cc(C(=O)OCC(=O)NC3CC3)c3ccccc3n2)cc1`?
TRAIL sens C8: 40

What do the screens show for `CC(C)C[C@H]1CNC(=S)N1CC1CCCN1C[C@H](Cc1ccc(O)cc1)N1C[C@H](Cc2ccccc2)N(CC2CCCCC2)C1=S` (stereo partly drawn)?
TRAIL sens C8: 5

How did Cc1onc(-c2c(F)cccc2Cl)c1C(=O)Nc1cc2cc([N+](=O)[O-])ccc2oc1=O do in these assays?
TRAIL sens C8: -2

Results for COCCN1C[C@@H](CO)O[C@@H](n2cnc3c(NCc4ccco4)ncnc32)C1 ?
TRAIL sens C8: 9

How did CNc1nc(-c2ccccn2)nnc1-c1ccccc1 do in these assays?
HSP90 refold inh: 1; FLuc stim CS: 1; PPC-1+TRAIL kill: 23; TRAIL sens C8: -3; FLuc inhib CS: -2

Results for COc1ccc(N/C=C/C(=O)c2ccc(Cl)cc2)cc1 ?
HSP90 refold inh: 3; FLuc stim CS: 0.7; PPC-1+TRAIL kill: 21; TRAIL sens C8: 43; FLuc inhib CS: 35

Results for Cc1ccc(C(=O)Nc2nc3ccc(S(C)(=O)=O)cc3s2)o1 ?
HSP90 refold inh: 4; FLuc stim CS: 0.3; PPC-1+TRAIL kill: 48; TRAIL sens C8: 49; FLuc inhib CS: 74*

Results for COc1cccc(NC(=O)CN2C(=O)NC(Cc3c[nH]c4ccccc34)C2=O)c1 (stereo not drawn) ?
TRAIL sens C8: -3

What do the screens show for `O=c1cc(-c2ccc3c(c2)OCCO3)oc2ccc(Cl)cc12`?
HSP90 refold inh: -3; FLuc stim CS: 0.5; PPC-1+TRAIL kill: 14; TRAIL sens C8: 48; FLuc inhib CS: 50*

How did O=C(CSc1ccccn1)Nc1nonc1[N+](=O)[O-] do in these assays?
HSP90 refold inh: 3; TRAIL sens C8: 54*

What do the screens show for `Cc1cc2nc(-c3ccc(SCC(=O)Nc4ccc(S(=O)(=O)NC5CC5)cc4)nc3)[nH]c2cc1C`?
HSP90 refold inh: -2; FLuc stim CS: 0.1; PPC-1+TRAIL kill: 52*; TRAIL sens C8: 84*; FLuc inhib CS: 86*

How did O=C(Nc1c2c(nn1-c1ccc(F)cc1)CS(=O)(=O)C2)c1ccc(Br)o1 do in these assays?
HSP90 refold inh: 1; TRAIL sens C8: 3

How did CC(=O)OCCn1c2nc(=O)[nH]c(=O)c-2nc2cc(C)c(C)cc21 do in these assays?
HSP90 refold inh: 20*; PPC-1+TRAIL kill: 14; TRAIL sens C8: 12

What do the screens show for `C#CCOCCOCCOCCNc1nc(N2CCN(C(=O)CCCCCCCCCCNC(=O)[C@H]([C@@H](C)CC)n3cc(CCCCCN)nn3)CC2)nc(N2CCN(C(=O)CCCCCCCCCCNC(=O)[C@H]([C@@H](C)CC)n3cc(CCCCN=C(N)N)nn3)CC2)n1`?
TRAIL sens C8: 51*

How did Cc1cc(C)c(S(=O)(=O)/N=C2/C=C(Sc3ncn[nH]3)C(=O)c3ccccc32)cc1C do in these assays?
HSP90 refold inh: 80*; FLuc stim CS: 0.9; PPC-1+TRAIL kill: 48; TRAIL sens C8: -1; FLuc inhib CS: 6

Results for Cn1c(NCc2ccc(Cl)cc2)nc2ccccc21 ?
HSP90 refold inh: -2; FLuc stim CS: 0.5; PPC-1+TRAIL kill: 23; TRAIL sens C8: 31; FLuc inhib CS: 51*

What do the screens show for `CCOC1=C2[C@@H](CN(S(=O)(=O)c3ccc(C)cc3)[C@H]2c2cccc3ccccc23)[C@H]2C(=O)N(C3CCCCC3)C(=O)[C@H]2C1`?
TRAIL sens C8: 0

Results for COc1ccc(C(=O)O/N=C(/C)c2cccs2)cc1 ?
HSP90 refold inh: -4; FLuc stim CS: 0; PPC-1+TRAIL kill: -4; TRAIL sens C8: 9; FLuc inhib CS: 96*

Results for c1coc(-c2cc3nc(NC4CCCCC4)ccn3n2)c1 ?
TRAIL sens C8: 11

How did O=C(COc1ccccc1[N+](=O)[O-])Nc1ccc2c(c1)OCO2 do in these assays?
HSP90 refold inh: -4; FLuc stim CS: 0.4; PPC-1+TRAIL kill: 41; TRAIL sens C8: 23; FLuc inhib CS: 58*
